Active and inactive are the calls of the source. No cut-off for these calls is given here. Square brackets hold non-standard residues; d marks the D form. Peptide text beside a SMILES is read from it. * marks the point of attachment. ξ: configuration not given here. Phe(4-NO2) = N[C@@H](Cc1ccc([N+](=O)[O-])cc1)C(=O)O; Phe(4-CN) = N#Cc1ccc(C[C@H](N)C(=O)O)cc1; 3Pal = N[C@@H](Cc1cccnc1)C(=O)O; Cha = N[C@@H](CC1CCCCC1)C(=O)O; Tle = CC(C)(C)[C@H](N)C(=O)O; ξChg = NC(C(=O)O)C1CCCCC1; 3Abz = Nc1cccc(C(=O)O)c1; 4Abz = Nc1ccc(C(=O)O)cc1; Nva = CCC[C@H](N)C(=O)O; 2Abz = Nc1ccccc1C(=O)O; ξPip = O=C(O)C1CCCCN1; ξPra = C#CCC(N)C(=O)O; Aib = CC(C)(N)C(=O)O; Bz = O=C(c1ccccc1)*; βAla = NCCC(=O)O
Tests used:
[1] = biological target: Genome polyprotein (dengue virus type 2) (UniProt P12823); assay: Inhibition of Dengue virus serotype 2 NS2B-NS3 protease at 50 uM by homogeneous fluorimetric assay
[2] = biological target: Genome polyprotein (dengue virus type 2, UniProt P12823); assay: Inhibition of Dengue virus serotype 2 NS2B-NS3 protease by homogeneous fluorimetric assay
[3] = biological target: Genome polyprotein (West Nile virus) (UniProt P06935); assay: Inhibition of West Nile virus […] NS2B-NS3 protease at 50 uM by homogeneous fluorimetric assay
Sequence of Genome polyprotein (West Nile virus) (P06935 whole entry): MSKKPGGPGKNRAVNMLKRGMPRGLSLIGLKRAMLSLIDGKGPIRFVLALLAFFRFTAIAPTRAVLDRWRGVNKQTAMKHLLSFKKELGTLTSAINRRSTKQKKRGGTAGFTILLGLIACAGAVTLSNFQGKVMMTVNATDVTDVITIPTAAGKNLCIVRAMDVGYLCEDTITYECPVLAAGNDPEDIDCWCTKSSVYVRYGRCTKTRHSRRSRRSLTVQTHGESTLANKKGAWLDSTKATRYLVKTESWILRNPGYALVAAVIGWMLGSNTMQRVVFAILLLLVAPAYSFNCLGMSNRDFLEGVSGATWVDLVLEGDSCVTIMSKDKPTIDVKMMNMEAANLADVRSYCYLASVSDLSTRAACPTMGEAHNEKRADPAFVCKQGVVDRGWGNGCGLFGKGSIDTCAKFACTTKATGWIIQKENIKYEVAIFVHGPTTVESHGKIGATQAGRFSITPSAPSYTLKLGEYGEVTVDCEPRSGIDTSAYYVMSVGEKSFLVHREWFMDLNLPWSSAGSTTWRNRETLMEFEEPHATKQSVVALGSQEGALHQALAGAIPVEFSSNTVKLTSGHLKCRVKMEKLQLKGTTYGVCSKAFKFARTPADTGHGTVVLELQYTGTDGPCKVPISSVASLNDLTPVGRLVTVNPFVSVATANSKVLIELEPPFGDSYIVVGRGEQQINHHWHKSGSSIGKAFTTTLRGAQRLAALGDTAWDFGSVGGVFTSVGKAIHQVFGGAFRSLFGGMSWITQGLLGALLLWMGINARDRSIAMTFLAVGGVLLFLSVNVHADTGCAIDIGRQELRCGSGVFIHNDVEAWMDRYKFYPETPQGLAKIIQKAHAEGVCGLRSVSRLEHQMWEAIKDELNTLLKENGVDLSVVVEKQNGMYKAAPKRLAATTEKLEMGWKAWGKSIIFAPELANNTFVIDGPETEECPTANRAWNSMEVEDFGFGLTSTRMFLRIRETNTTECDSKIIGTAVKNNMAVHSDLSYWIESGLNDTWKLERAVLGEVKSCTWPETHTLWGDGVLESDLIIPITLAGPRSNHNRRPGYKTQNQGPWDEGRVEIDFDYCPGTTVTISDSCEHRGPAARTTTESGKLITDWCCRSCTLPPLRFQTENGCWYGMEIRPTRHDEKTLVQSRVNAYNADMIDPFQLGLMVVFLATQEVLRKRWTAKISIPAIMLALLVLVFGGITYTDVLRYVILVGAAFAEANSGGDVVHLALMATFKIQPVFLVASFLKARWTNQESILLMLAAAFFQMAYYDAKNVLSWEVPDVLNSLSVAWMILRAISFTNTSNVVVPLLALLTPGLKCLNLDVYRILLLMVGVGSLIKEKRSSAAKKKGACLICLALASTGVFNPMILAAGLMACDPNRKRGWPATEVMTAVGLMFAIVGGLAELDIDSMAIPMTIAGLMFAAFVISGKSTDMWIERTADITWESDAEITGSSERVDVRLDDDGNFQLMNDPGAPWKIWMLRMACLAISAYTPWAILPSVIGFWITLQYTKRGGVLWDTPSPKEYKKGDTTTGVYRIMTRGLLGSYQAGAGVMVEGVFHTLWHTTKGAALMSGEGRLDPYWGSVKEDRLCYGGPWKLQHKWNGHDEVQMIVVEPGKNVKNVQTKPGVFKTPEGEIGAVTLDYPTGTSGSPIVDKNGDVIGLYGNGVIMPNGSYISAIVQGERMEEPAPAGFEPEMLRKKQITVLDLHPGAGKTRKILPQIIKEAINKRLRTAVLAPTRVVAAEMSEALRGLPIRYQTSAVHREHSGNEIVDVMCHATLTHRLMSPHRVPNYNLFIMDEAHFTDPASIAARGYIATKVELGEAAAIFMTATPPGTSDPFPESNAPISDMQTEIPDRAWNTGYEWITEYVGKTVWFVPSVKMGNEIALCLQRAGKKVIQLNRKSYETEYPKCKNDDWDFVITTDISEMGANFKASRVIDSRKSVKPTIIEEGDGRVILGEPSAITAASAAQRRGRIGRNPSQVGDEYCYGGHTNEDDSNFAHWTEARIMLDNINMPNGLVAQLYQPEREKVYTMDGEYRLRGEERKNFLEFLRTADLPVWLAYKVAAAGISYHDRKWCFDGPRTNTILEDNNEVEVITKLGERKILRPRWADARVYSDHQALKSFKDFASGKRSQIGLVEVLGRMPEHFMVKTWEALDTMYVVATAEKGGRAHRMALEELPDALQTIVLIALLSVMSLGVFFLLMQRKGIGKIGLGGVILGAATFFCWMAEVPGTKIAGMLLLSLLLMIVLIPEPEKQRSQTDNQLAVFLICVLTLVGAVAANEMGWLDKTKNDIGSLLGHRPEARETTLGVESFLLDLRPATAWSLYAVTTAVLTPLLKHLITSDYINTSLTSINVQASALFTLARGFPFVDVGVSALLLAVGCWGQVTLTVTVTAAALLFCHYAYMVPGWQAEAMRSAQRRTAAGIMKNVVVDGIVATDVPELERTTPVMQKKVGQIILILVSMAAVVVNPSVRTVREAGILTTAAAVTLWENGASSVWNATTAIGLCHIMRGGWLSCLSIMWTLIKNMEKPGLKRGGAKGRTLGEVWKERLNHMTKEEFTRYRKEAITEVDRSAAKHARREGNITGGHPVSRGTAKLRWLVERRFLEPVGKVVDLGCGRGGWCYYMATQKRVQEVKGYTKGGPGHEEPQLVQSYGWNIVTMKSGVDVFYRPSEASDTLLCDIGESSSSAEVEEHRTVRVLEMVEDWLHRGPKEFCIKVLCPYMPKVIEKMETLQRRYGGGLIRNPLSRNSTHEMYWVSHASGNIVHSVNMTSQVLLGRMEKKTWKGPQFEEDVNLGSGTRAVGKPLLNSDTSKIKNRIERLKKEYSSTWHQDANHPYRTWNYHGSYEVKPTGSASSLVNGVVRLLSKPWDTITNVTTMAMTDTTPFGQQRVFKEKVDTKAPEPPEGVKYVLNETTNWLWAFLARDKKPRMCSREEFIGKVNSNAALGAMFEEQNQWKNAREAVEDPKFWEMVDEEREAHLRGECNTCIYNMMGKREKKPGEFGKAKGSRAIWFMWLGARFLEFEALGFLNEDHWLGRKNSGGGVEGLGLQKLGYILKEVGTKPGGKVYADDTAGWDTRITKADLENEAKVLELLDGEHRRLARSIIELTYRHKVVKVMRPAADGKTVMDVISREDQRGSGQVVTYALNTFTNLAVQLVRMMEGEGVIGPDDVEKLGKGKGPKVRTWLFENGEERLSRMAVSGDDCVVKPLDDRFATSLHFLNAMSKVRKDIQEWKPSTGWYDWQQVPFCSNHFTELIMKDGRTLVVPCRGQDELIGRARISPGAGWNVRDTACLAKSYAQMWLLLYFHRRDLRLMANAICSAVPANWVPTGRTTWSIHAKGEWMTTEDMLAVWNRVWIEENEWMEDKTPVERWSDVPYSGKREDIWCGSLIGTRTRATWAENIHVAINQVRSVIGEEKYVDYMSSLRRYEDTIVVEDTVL
Method in brief: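 WNV NS2B-NS3 protease percent inhibition, homogeneous fluorimetric assay: enzyme 150 nM, inhibitor 50 μM, substrate 50 μM (Km = 212 μM); triplicate, SD below 10%.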

[4] = biological target: Prothrombin (Homo sapiens) (UniProt P00734); assay: Inhibition of thrombin (unknown origin) at 25 uM by homogeneous fluorimetric assay

| Compound | inhibition [1] [%] | IC50 [2] [µM] | inhibition [3] [%] | inhibition [4] |
| --- | --- | --- | --- | --- |
| CC[C@H](C)[C@H](NC(=O)[C@H](CCCCN)NC(=O)[C@H](CCCNC(=N)N)NC(=O)c1ccccc1)C(N)=O (Bz-Arg-Lys-Ile-NH2) | 56.6 | 28.2 | 14.9 | 4.6% |
| CSCC[C@H](NC(=O)[C@H](CCCCN)NC(=O)[C@H](CCCNC(=N)N)NC(=O)c1ccccc1)C(N)=O (Bz-Arg-Lys-Met-NH2) | 45 | 47.5 | 11.8 | 6.2% |
| N=C(N)NCCC[C@H](NC(=O)c1ccccc1)C(=O)N[C@@H](CCCCN)C(=O)NCCC(N)=O (Bz-Arg-Lys-[βAla]-NH2) | 32.9 | 109 | 19.8 | inactive |
| CCCC[C@H](NC(=O)[C@H](CCCCN)NC(=O)[C@H](CCCNC(=N)N)NC(=O)c1ccc(/C=C2\SC(=O)N(C3CCCC3)C2=O)cc1)C(N)=O | 98.2 | 2.5 | 51.8 |  |
| N=C(N)NCCC[C@H](NC(=O)c1ccccc1)C(=O)N[C@@H](CCCCN)C(=O)N[C@@H](CC1CCCCC1)C(N)=O (Bz-Arg-Lys-[Cha]-NH2) | 80 | 8.2 | 19.1 | inactive |
| N=C(N)NCCC[C@H](NC(=O)c1ccccc1)C(=O)N[C@@H](CCCCN)C(=O)Nc1ccccc1C(N)=O (Bz-Arg-Lys-[2Abz]-NH2) | 62 | 15.8 | 8.7 | 6.4% |
| CC(C)(C)[C@H](NC(=O)[C@H](CCCCN)NC(=O)[C@H](CCCNC(=N)N)NC(=O)c1ccccc1)C(N)=O (Bz-Arg-Lys-[Tle]-NH2) | 18.8 | 137 | 11.7 | inactive |
| N=C(N)NCCC[C@H](NC(=O)c1ccccc1)C(=O)N[C@@H](CCCCN)C(=O)Nc1cccc(C(N)=O)c1 (Bz-Arg-Lys-[3Abz]-NH2) | 27 | 96.6 | 23 | 5.6% |
| N#C/C(=C\c1ccc(C(=O)N[C@@H](CCCNC(=N)N)C(=O)N[C@@H](CCCCN)C(=O)NC(C(N)=O)c2ccccc2)cc1)C(=O)NC1CC1 (stereo not given in full) | 98.6 | 1.3 | 90.2 | 5.6% |
| CCCC[C@@H](NC(=O)[C@H](CCCCN)NC(=O)[C@H](CCCNC(=N)N)NC(=O)c1ccccc1)C(N)=O | 72.7 | 14.1 | 16.1 | 4.9% |
| N=C(N)NCCC[C@H](NC(=O)c1ccccc1)C(=O)N[C@@H](CCCCN)C(=O)NC(C(N)=O)C1CCCCC1 (stereo partly drawn) (Bz-Arg-Lys-[ξChg]-NH2) | 71.7 | 17.4 | 12.1 | inactive |
| CC(C)[C@H](NC(=O)[C@H](CCCCN)NC(=O)[C@H](CCCNC(=N)N)NC(=O)c1ccccc1)C(N)=O (Bz-Arg-Lys-Val-NH2) | 60 | 28.8 | 18.3 | 4.9% |
| N=C(N)NCCC[C@H](NC(=O)c1ccc(/C=C2\SC(=O)N(C3CCCC3)C2=O)cc1)C(=O)N[C@@H](CCCCN)C(=O)N1Cc2ccccc2CC1C(N)=O (stereo not given in full) | 85.7 | 10.5 | 49.4 | 7.6% |
| C[C@@H](O)[C@H](NC(=O)[C@H](CCCCN)NC(=O)[C@H](CCCNC(=N)N)NC(=O)c1ccccc1)C(N)=O (Bz-Arg-Lys-Thr-NH2) | 32.1 | 98.6 | 16.5 | inactive |
| CCCC[C@H](NC(=O)[C@H](CCCCN)NC(=O)[C@H](CCCNC(=N)N)NC(=O)c1ccc(/C=C(\C#N)C(=O)NC2CC2)cc1)C(N)=O | 88.5 | 5.3 | 28 |  |
| CC(C)(NC(=O)[C@H](CCCCN)NC(=O)[C@H](CCCNC(=N)N)NC(=O)c1ccccc1)C(N)=O (Bz-Arg-Lys-[Aib]-NH2) | 55 | 46.7 | 13.7 | inactive |
| N#C/C(=C\c1ccc(C(=O)N[C@@H](CCCNC(=N)N)C(=O)N[C@@H](CCCCN)C(=O)N2Cc3ccccc3CC2C(N)=O)cc1)C(=O)NC1CC1 (stereo not given in full) | 59.2 | 24.9 | 38.3 | inactive |
| N=C(N)NCCC[C@H](NC(=O)c1ccccc1)C(=O)N[C@@H](CCCCN)C(=O)N1CCCCC1C(N)=O (stereo partly drawn) (Bz-Arg-Lys-[ξPip]-NH2) | 13.7 | 159 | 12.1 | inactive |
| CC(C)(C)[C@H](NC(=O)[C@H](CCCCN)NC(=O)[C@H](CCCNC(=N)N)NC(=O)c1ccc(/C=C(\C#N)C(=O)NC2CC2)cc1)C(N)=O | 32.5 | 57.6 | 26.7 | 5% |
| N=C(N)NCCC[C@H](NC(=O)c1ccccc1)C(=O)N[C@@H](CCCCN)C(=O)NCC(N)=O (Bz-Arg-Lys-Gly-NH2) | 70.4 | 21 | 44.6 | 3.5% |
| CC(C)(C)[C@H](NC(=O)[C@H](CCCCN)NC(=O)[C@H](CCCNC(=N)N)NC(=O)c1ccc(/C=C2\SC(=O)N(C3CCCC3)C2=O)cc1)C(N)=O | 60.6 | 29.8 | 28 | 10.2% |

Second part, the compound after the results:

| inhibition [1] [%] | IC50 [2] [µM] | inhibition [3] [%] | inhibition [4] | Compound |
| --- | --- | --- | --- | --- |
| 72.5 | 17.5 | 14.3 | 5.2% | C#CCC(NC(=O)[C@H](CCCCN)NC(=O)[C@H](CCCNC(=N)N)NC(=O)c1ccccc1)C(N)=O (stereo partly drawn) (Bz-Arg-Lys-[ξPra]-NH2) |
| 66.6 | 17.5 | 21.3 | inactive | N=C(N)NCCC[C@H](NC(=O)c1ccccc1)C(=O)N[C@@H](CCCCN)C(=O)N[C@@H](Cc1ccc([N+](=O)[O-])cc1)C(N)=O (Bz-Arg-Lys-[Phe(4-NO2)]-NH2) |
| 82.3 | 7.4 | 12.9 | 7.9% | N=C(N)NCCC[C@H](NC(=O)c1ccccc1)C(=O)N[C@@H](CCCCN)C(=O)N[C@@H](Cc1ccc(O)cc1)C(N)=O (Bz-Arg-Lys-Tyr-NH2) |
| 63.2 | 22.7 | 18.4 | 5.9% | CC(C)C[C@H](NC(=O)[C@H](CCCCN)NC(=O)[C@H](CCCNC(=N)N)NC(=O)c1ccccc1)C(N)=O (Bz-Arg-Lys-Leu-NH2) |
| 61.3 | 30.1 | 12.5 | inactive | N=C(N)NCCC[C@H](NC(=O)c1ccccc1)C(=O)N[C@@H](CCCCN)C(=O)N[C@@H](Cc1cccnc1)C(N)=O (Bz-Arg-Lys-[3Pal]-NH2) |
| 80.7 | 11.9 | 18.2 | 7.2% | N=C(N)NCCC[C@H](NC(=O)c1ccccc1)C(=O)N[C@@H](CCCCN)C(=O)N[C@@H](Cc1ccccc1)C(N)=O (Bz-Arg-Lys-Phe-NH2) |
| 62 | 25.2 | 8.5 | inactive | CCC[C@H](NC(=O)[C@H](CCCCN)NC(=O)[C@H](CCCNC(=N)N)NC(=O)c1ccccc1)C(N)=O (Bz-Arg-Lys-[Nva]-NH2) |
| 57.9 | 30.1 | 21.9 | 6.2% | N=C(N)NCCC[C@H](NC(=O)c1ccccc1)C(=O)N[C@@H](CCCCN)C(=O)N[C@@H](CO)C(N)=O (Bz-Arg-Lys-Ser-NH2) |
| 27.5 | 92.2 | 17.9 | 9.2% | N=C(N)NCCC[C@H](NC(=O)c1ccccc1)C(=O)N[C@@H](CCCCN)C(=O)Nc1ccc(C(N)=O)cc1 (Bz-Arg-Lys-[4Abz]-NH2) |
| 71.7 | 14.4 | 15.9 | inactive | N#Cc1ccc(C[C@H](NC(=O)[C@H](CCCCN)NC(=O)[C@H](CCCNC(=N)N)NC(=O)c2ccccc2)C(N)=O)cc1 (Bz-Arg-Lys-[Phe(4-CN)]-NH2) |
| 68.1 | 13.3 | 7.7 |  | CCCC[C@H](NC(=O)[C@H](CCCCN)NC(=O)[C@H](CCCNC(=N)N)NC(=O)c1ccccc1)C(N)=O |

Source: ChEMBL document CHEMBL3352023, “C-terminal residue optimization and fragment merging: discovery of a potent Peptide-hybrid inhibitor of dengue protease” (ACS Med Chem Lett, 2014)
